# High-throughput results deposited in PubChem by several laboratories.
# PMI act satM6P – activators of human phosphomannose isomerase at near-saturating mannose 6-phosphate; activation factor at 20 µM; 190,000 tested, 0.34% active; coupled PMI enzyme assay, resazurin fluorescence, 20 min; hits give high values; 1 = untreated enzyme, 0 = substrate-free blank; P34949;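 active means activation factor of 2 or more at 20 µM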
# Target sequence (P34949 whole entry, looked up): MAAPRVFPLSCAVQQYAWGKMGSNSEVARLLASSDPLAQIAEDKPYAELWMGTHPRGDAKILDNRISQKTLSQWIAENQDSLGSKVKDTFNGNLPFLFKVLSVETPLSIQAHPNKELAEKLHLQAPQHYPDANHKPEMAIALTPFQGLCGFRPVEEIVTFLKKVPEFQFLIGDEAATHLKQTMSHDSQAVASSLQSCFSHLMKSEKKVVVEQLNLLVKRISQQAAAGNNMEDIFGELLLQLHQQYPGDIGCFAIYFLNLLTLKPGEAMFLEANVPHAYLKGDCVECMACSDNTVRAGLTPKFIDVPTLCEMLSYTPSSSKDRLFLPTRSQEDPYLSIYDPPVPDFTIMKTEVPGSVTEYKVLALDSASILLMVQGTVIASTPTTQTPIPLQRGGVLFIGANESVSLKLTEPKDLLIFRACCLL
#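 Test system: human phosphomannose isomerase with PGI, G6PDH, diaphorase coupling enzymes / Doses: 20 µM compound, 1% DMSO / Times: enzyme reaction with compound 20 min at room temperature / Measured by: Diaphorase-driven resazurin-to-resorufin fluorescence, excitation 544, emission 590 nm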
# WT yeast gro inh – growth inhibition of WT yeast, mitochondrial fusion screen; mitochondrial fusion phenotypic screen, WT strain; inhibition, % at 10 µM; AID 1362; 190,000 tested, 2.1% active; in the data active means inhibition above about 58%; tested in S. cerevisiae
# Lmaj promast – Leishmania major promastigote growth inhibition; Leishmania major promastigotes, resazurin fluorescence viability; inhibition, % at 10 µM; 200,000 tested, 9% active; in the data active means inhibition above about 50%;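 further: promastigotes grown with compound for 44 hours at 28 °C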
# Rad51 HR inh – Rad51 (human) homologous recombination inhibition. 200,000 tested, 0.085% active. inhibition, % at 10 µM. hRad51 DNA strand exchange, fluorescence dequenching. Q06609. AID 1385;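 active means inhibition above 40% at the single screening dose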;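 further: 0% = DMSO control wells and 100% = blanks with heterologous ssDNA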
#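 Test system: preformed human Rad51 ssDNA filaments. Compound dosing: single dose, 10 µM final compound. Incubation: filaments 15 min 37 °C, then compound 30 min. Technique: FRET fluorescence dequenching, excitation 485 nm, emission 520 nm. Read-out basis: percent inhibition from fluorescence, normalised to plate control and blank means. Benchmarks: plate controls and plate blanks.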
# m-calpain inh – calpain II (pig) inhibition. purified calpain II, fluorogenic peptide substrate, 30 min. inhibition, % at 16 µM. 220,000 tested, 0.37% active;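 active means inhibition above about 50%, limit read from the data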
# PMI activator – activators of human phosphomannose isomerase | P34949 | purified human PMI, coupled resazurin fluorescence, 20 min; hits give high values; 1 = vehicle control, 0 substrate-free wells | activation factor at 20 µM | 190,000 tested, 0.005% active | AID 1214;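 active means activation factor of 2 or more at 20 µM, relative to plate controls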
# Active calls of the source: *; i = inactive; . = no result shown. This is a sample that favours compounds with a hit; in the whole collection about 9.8% have one here.
SMILES,PMI act satM6P,WT yeast gro inh,Lmaj promast,Rad51 HR inh,m-calpain inh,PMI activator
COc1cccc(-c2nc(-c3ccccn3)no2)c1,0.9,79.4*,11.9,-2.3,10.2,0.9
CCOc1ccc(OCC)c(S(=O)(=O)n2cc(C)nc2CC)c1,0.9,8.0,98.7*,18.1,-18.4,1
CC(=O)c1ccc(N2CCN(C(=S)Nc3cccc(Cl)c3)CC2)cc1,1.1,8.1,56.6*,-5.0,23.0,1.1
CCCCCOc1ccc(Cl)cc1CN1CCOCC1,1.1,38.6,79.6*,-0.6,-6.1,1
Cc1ccccc1Oc1cc(-n2ncc(Cl)c(Cl)c2=O)ncn1,1.1,69.6,100.5*,5.0,-56.7,1.2
NC(N)=N/N=C/c1ccc(OCc2ccc(Cl)cc2)cc1,1.1,81.9,100.6*,9.7,34.1,1.1
COc1ccc(C2CCN(Cc3cccnc3)CC2O)cc1 (stereo not drawn),0.9,-8.8,88.1*,-10.1,-6.5,1.1
Cc1ccc(NC(=O)CSc2nnc(-c3ccco3)c(-c3ccco3)n2)cc1,0.6,0.8,95.9*,2.9,-69.5,1.1
O=C1CC(N2CCN(c3ccc(O)cc3)CC2)C(=O)N1Cc1cccs1 (stereo not drawn),0.7,-17.3,16.4,12.8,-3.3,0.7
NNC(=O)c1nn(-c2ccc(Cl)cc2)cc1O,.,.,.,.,-19.8,.
Cc1ccc(-n2nc3c(c2NC(=O)/C=C\c2ccc4c(c2)OCO4)CSC3)c(C)c1,0.9,35.8,99.2*,.,-122.0,0.9
O=C(CCN1CCCCC1)NNC(=O)C12CC3CC(CC(C3)C1)C2,1,6.2,5.9,3.6,16.3,1
COc1cc(OC)cc(C(=O)NC(=S)Nc2nnn(C)n2)c1,.,.,.,.,4.4,.
O=C(Nc1ccc(Cl)cc1)/C(=C/c1ccc([N+](=O)[O-])cc1)c1nc2ccccc2s1,1,35.1,100.5*,.,-176.1,1
CCOC(=O)C(=CNc1ccc2c(c1)CCN2C(C)=O)C(=O)OCC,.,.,.,17.0,7.4,.
COCCNC(=O)C(C(=O)c1ccc(F)cc1)n1cc(C)ccc1=O (stereo not drawn),0.8,2.2,-4.1,-47.7,-10.7,0.9
CC(C)(C)c1ccc(C(=O)NC(=S)NNC(=O)c2cccs2)cc1,1.3,77.3*,24.5,5.2,-11.9,1.2
Fc1ccc(-c2nc3c(-c4ccc(Cl)cc4)cnn3cc2CCN2CCOCC2)cc1,1,13.2,12.7,.,-11.9,0.9
C=C1CC2C(=O)N(Cc3ccccc3)C(C(=O)OCC)(C(=O)OCC)C1N2C(=O)OC(C)(C)C (stereo not drawn),.,.,.,1.1,.,.
COc1ccccc1/C=C/C=C1N=C(/C=C/c2ccc(Cl)cc2)OC/1=O,1,4.2,-4.0,-136.6,-67.3,0.9
Cn1c(C(=O)N2CCN(Cc3ccc4c(c3)OCO4)CC2)cc2sccc21,1.1,-6.6,70.2*,1.6,7.8,1.1
Cc1ccc2nc(C)c(C(=O)NN=C3CCCCCC3)n2c1,1,5.1,-6.2,-0.2,-22.6,1
Cc1ccc(NS(=O)(=O)c2ccc(Br)s2)nc1,0.3,-7.4,-6.1,.,22.4,0.8
Fc1ccccc1C1c2cccn2CCN1C(=S)Nc1cccc(Br)c1 (stereo not drawn),0.7,59.2*,3.2,4.4,-17.3,0.8
O=[N+]([O-])c1cccc(S(=O)(=O)Nc2nc3ccccc3nc2Nc2cccc(S(=O)(=O)N3CCCCC3)c2)c1,1,-20.7,-5.4,3.8,82.0*,0.9
SMILES,PMI act satM6P,WT yeast gro inh,Lmaj promast,Rad51 HR inh,m-calpain inh,PMI activator
Cc1cc(C(=O)CN(Cc2ccc(F)cc2)S(=O)(=O)c2ccc3c(c2)OCCO3)c(C)n1C,0.8,10.0,39.0,-2.6,58.4*,0.8
Cc1ccc2cc(CCNC(=O)c3cc4ccccc4o3)c(=O)[nH]c2c1C,0.9,10.3,-8.4,5.0,54.1*,0.9
O=C(OCCN1CCOCC1)c1ccc2c(c1)OCCO2,1.1,-15.0,-2.6,3.1,-8.4,1.1
O=C(Nc1cccc(S(=O)(=O)N2CCCCC2)c1)c1ccc([N+](=O)[O-])o1,1,9.3,100.3*,-1.9,-2.2,1
CC1CCCN(CCCOc2ccc(Br)cc2Cl)C1 (stereo not drawn),1,18.1,89.0*,.,-9.8,1
COc1ccc(OCCC(=O)N2CCCCC2)cc1,1,88.0*,-0.5,.,4.7,1
O=S(=O)(c1ccc(-c2ccon2)s1)N1CCN(CCN2CCOCC2)CC1,.,.,.,-13.1,1.0,.
CS(=O)(=O)N(Cc1cc2ccccc2[nH]c1=O)C1CCCCC1,1,93.9*,-1.3,.,-0.6,1
Cc1cc2cc3c(cc2nc1SCC(=O)OC(C)C)OCCO3,0.9,-8.3,-3.4,3.1,5.8,0.9
O=C(C1CCN(S(=O)(=O)c2cccc3nsnc23)CC1)N1CCc2ccccc21,0.8,-3.6,87.3*,-4.6,2.0,0.9
CC(=O)Nc1ccc(NC(=O)Nc2ccc3c(c2)N(C)C(=O)CS3)cc1,1.1,-4.9,2.1,-19.8,-87.1,1.1
O=C(Nc1cccc(Br)c1)c1ccc(OC2CSC2)cc1,0.9,5.3,2.2,15.5,-3.2,0.9
CCOc1nc(N2CCOCC2)nc(N2CCOCC2)n1,1,-4.5,-1.3,12.0,-12.5,1
COc1ccc(N=c2cc(-c3ccc(O)cc3)oc3ccccc23)cc1,1,25.2,81.3*,8.4,-10.0,0.9
Cc1ccc(S(=O)(=O)NC(=O)NC(C)Cc2ccccc2)cc1 (stereo not drawn),.,-0.6,-1.6,.,26.1,.
Cc1c(CN2CCc3c([nH]c4ccccc34)C2C2CCCCC2)cnn1C (stereo not drawn),1,9.5,23.5,-15.6,-35.6,1
CCOC(=O)C1=C(C)NC(=S)NC1c1ccc(-c2ccc(Cl)cc2)o1 (stereo not drawn),1,65.6*,62.6*,.,-19.6,1
S=C(c1ccc(N2CCCC2)c(Br)c1)N1CCCCC1,0.8,55.8,3.4,1.1,27.6,1.1
CCC1CCC2(CC1)NC(=O)N(CC(=O)c1c(C)[nH]c3ccccc13)C2=O (stereo not drawn),1,-12.3,-1.3,-39.3,-18.6,0.9
COc1ccccc1NS(=O)(=O)c1cc(NC(=O)c2ccco2)ccc1N1CCOCC1,1,8.8,99.8*,-6.8,-0.2,1.1
Cc1onc(-c2c(F)cccc2Cl)c1C(=O)Nc1nc2c(s1)CCCC2,1,-0.1,58.2*,4.7,-38.3,1
O=c1cc(/C=C/c2ccccc2)oc2c1ccc1ccccc12,1,80.5*,-1.6,23.1,-30.1,0.9
COc1cc2[nH]c(=O)n(C3CCCCC3)c(=O)c2cc1OC,1,28.9,50.2*,-6.7,-3.7,1
CCOC(=O)C1(CC2CCCCO2)CCN(S(=O)(=O)c2ccsc2)CC1 (stereo not drawn),1.1,-2.1,-2.8,-2.3,2.7,1.1
